Assay results gathered from unrelated publications.
ALOX5: Polyunsaturated fatty acid 5-lipoxygenase (ALOX5, Homo sapiens, UniProt P09917)
murD: UDP-N-acetylmuramoylalanine--D-glutamate ligase (murD, Escherichia coli K-12, UniProt P14900)
ABCB1: ATP-dependent translocase ABCB1 (ABCB1, Homo sapiens, UniProt P08183)
PDE8A: High affinity cAMP-specific and IBMX-insensitive 3',5'-cyclic phosphodiesterase 8A (PDE8A, Homo sapiens, UniProt O60658)
BCKDK: Branched-chain alpha-ketoacid dehydrogenase kinase (BCKDK, Homo sapiens, UniProt O14874)
PTPN7: Tyrosine-protein phosphatase non-receptor type 7 (PTPN7, Homo sapiens, UniProt P35236)
SLC47A2: Multidrug and toxin extrusion protein 2 (SLC47A2, Homo sapiens, UniProt Q86VL8)
HDAC8: Histone deacetylase 8 (HDAC8, Homo sapiens, UniProt Q9BY41)
YES1: Tyrosine-protein kinase Yes (YES1, Homo sapiens, UniProt P07947)
HDAC1: Histone deacetylase 1 (HDAC1, Homo sapiens, UniProt Q13547)

| Compound | target | test | test system | setting | IC50 |
| --- | --- | --- | --- | --- | --- |
| C=C(C)[C@@H]1CCC(C)=C[C@H]1c1c(O)cc(CCC)cc1O | ALOX5 | enzyme activity, inhibitor | – | – | 4.9 µM |
| CCCCCCCCCCCCCCCc1cccc(O)c1C(=O)O | Histone acetyltransferase KAT2B (KAT2B, Homo sapiens, UniProt Q92831) | enzyme activity, inhibitor, radiometric | – | – | > 200 µM |
| O=C(Nc1ccc(C=NNS(=O)(=O)c2ccc3ccccc3c2)cc1)c1ccccc1Br | murD | enzyme activity, inhibitor, absorbance | – | – | 55 µM |
| CC1=CC[C@H]2[C@@H]([C@@H]1CC[C@H]1[C@]3(C)CC[C@H](O)C(C)(C)O[C@H]3CC[C@]1(C)O)C(C)(C)CC[C@]2(C)O | ABCB1 | transporter efflux, inhibitor, fluorescence | KB-V1 | 10 min | 50 to 100 µM |
| O=C1NC(=O)/C(=C/c2ccc(OCCNc3nc4c(cnn4C4CCCC4)c(=O)[nH]3)c(F)c2)S1 | PDE8A | enzyme activity, inhibitor | – | – | 0.199 µM |
| Cc1ccc(-c2cc(-c3ccc(-c4ccc(C(=O)O)cc4)[nH]3)nc3c(C(C)C)cccc23)cc1 | Retinoic acid receptor gamma (RARG, Homo sapiens, UniProt P13631) | reporter gene, antagonist | – | – | > 3.3 µM |
| CCCCc1nc(C)c(CC(=S)N(C)C)c(=O)n1Cc1ccc(-c2ccccc2-c2nnn[nH]2)cc1 | BCKDK | enzyme activity, inhibitor | – | – | 51.9 µM |
| O=C1c2ccccc2-c2cccc3cccc1c23 | PTPN7 | enzyme activity, inhibitor, fluorescence | – | – | 35 µM |
| CCS(=O)(=O)N1CC(CC#N)(n2cc(-c3ncnc4[nH]ccc34)cn2)C1 | SLC47A2 | transporter uptake, inhibitor, radiometric | – | 2 min | 13.7 µM |
| CCN(CC)CCNC(=O)c1c(C)[nH]c(/C=C2\C(=O)Nc3ccc(F)cc32)c1C | ABCB1 | transporter efflux, inhibitor | LLC-PK1 | 1 h | 6.7 µM |
| COC(=O)[C@]1(O)C[C@@H](O)[C@@H](O)[C@H](OC(=O)/C=C/c2ccc(O)c(O)c2)C1 | HDAC8 | enzyme activity, inhibitor | – | – | 8.22 µM |
| CCCCc1nc(Cl)c(CO)n1Cc1ccc(-c2ccccc2-c2nn[nH]n2)cc1 | BCKDK | enzyme activity, inhibitor | – | – | 19.8 µM |
| CNC(=O)c1cc2c(Oc3ccc(NC(=O)C4(C(=O)Nc5ccc(F)cc5)CC4)cc3)ccnc2cc1OC | Tyrosine-protein kinase Srms (SRMS, Homo sapiens, UniProt Q9H3Y6) | enzyme activity, inhibitor, radiometric | – | – | 0.01 µM |
| CCCCC1=NC2(CCCC2)C(=O)N1Cc1ccc(-c2ccccc2-c2nnn[nH]2)cc1 | BCKDK | enzyme activity, inhibitor | – | – | 32.9 µM |
| CCCCCc1cc(O)c(C/C=C(\C)CCC=C(C)C)c(O)c1 | ALOX5 | enzyme activity, inhibitor | – | – | 0.7 µM |
| CCn1ncc2c1-c1cnc(N)c(c1)O[C@H](C)c1cc(F)ccc1-c1nn(C)nc1C2 | Ephrin type-A receptor 6 (EPHA6, Homo sapiens, UniProt Q9UF33) | enzyme activity, inhibitor, radiometric | – | – | 0.116 µM |
| CCc1cc(/C(C)=N/OCc2ccc(C3CCCCC3)c(C(F)(F)F)c2)ccc1CN1CC(C(=O)O)C1 | Cytochrome P450 2A6 (CYP2A6, Homo sapiens, UniProt P11509) | enzyme activity, inhibitor | human, liver microsomes | 20 min | > 1.1 µM |

| Compound | target | test | test system | setting | IC50 |
| --- | --- | --- | --- | --- | --- |
| O=C(O)c1cc(O)c2c(c1)[C@H]([C@H]1c3cc(C(=O)O)cc(O)c3C(=O)c3c(O[C@@H]4O[C@H](CO)[C@@H](O)[C@H](O)[C@H]4O)cccc31)c1cccc(O[C@@H]3O[C@H](CO)[C@@H](O)[C@H](O)[C@H]3O)c1C2=O | PTPN7 | enzyme activity, inhibitor, fluorescence | – | – | 1 µM |
| O=c1cc(-c2ccc(O)c(O)c2)oc2cc(O)cc(O)c12 | HDAC8 | enzyme activity, inhibitor | – | – | 6.91 µM |
| C=CC(=O)Nc1cc(Nc2nccc(Nc3cc(Cl)c(F)cc3C(C)(C)O)n2)c(OC)cc1N1CC[C@@H](N(C)C)C1 | YES1 | enzyme activity, inhibitor | – | with preincubation | 2.9 µM |
| Cc1cnc(-c2ccc(-c3ccc(NC(=O)Nc4c(F)cc(F)cc4F)cc3F)c3c2C(=O)NC3)[nH]1 | YES1 | enzyme activity, inhibitor | – | – | 0.0045 µM |
| CCCCc1ncc(/C=C(\Cc2cccs2)C(=O)O)n1Cc1ccc(C(=O)O)cc1 | BCKDK | enzyme activity, inhibitor | – | – | 76.4 µM |
| O=C(NO)c1ccc(NC(=O)C2(c3ccc(F)cc3)CCCC2)c(F)c1 | HDAC1 | enzyme activity, inhibitor | – | – | 0.204 µM |
| CCCC[C@@H](C(=O)N[C@@H](CC(=O)O)C(=O)N(C)[C@@H](Cc1ccccc1)C(N)=O)N(C)C(=O)[C@H](Cc1c[nH]c2ccccc12)NC(=O)CNC(=O)[C@H](Cc1ccc(O)cc1)NC(=O)[C@H](C)NC(=O)[C@@H](CCC(=O)O)NC(=O)CN1CCN(CC(=O)O)CCN(CC(=O)O)CCN(CC(=O)O)CC1 | Gastrin/cholecystokinin type B receptor (Rattus norvegicus, UniProt P30553) | ligand displacement, radioligand | – | – | 0.00453 µM |
| CN/C(=N/CCSCc1nc[nH]c1C)NC#N | SLC47A2 | transporter uptake, inhibitor, radiometric | HEK293 | 5 min, pH 8.5 | 3.6 µM |
| O=C(Nc1ccccc1C=NNS(=O)(=O)c1ccc2ccccc2c1)c1cc([N+](=O)[O-])cc([N+](=O)[O-])c1 | murD | enzyme activity, inhibitor, absorbance | – | – | 49 µM |
| CCCCC(=O)N(Cc1ccc(-c2ccccc2-c2nnn[nH]2)cc1)[C@H](C(=O)O)C(C)C | BCKDK | enzyme activity, inhibitor | – | – | 1.67 µM |
| C=C(C)[C@@H]1CCC(C)=C[C@H]1c1c(O)cc(CCCCC)cc1O | ALOX5 | enzyme activity, inhibitor | – | – | 4.3 µM |
| CC/C=C\C/C=C\C/C=C\C/C=C\C/C=C\CCCC(=O)O | DNA polymerase subunit gamma-1 (POLG, Homo sapiens, UniProt P54098) | enzyme activity, inhibitor | – | – | 23.9 µM |
| O=C(Nc1ccc(C=NNS(=O)(=O)c2ccc3ccccc3c2)cc1)c1ccccc1[N+](=O)[O-] | murD | enzyme activity, inhibitor, absorbance | – | – | 45 µM |
| COc1cc(C[C@H]2C(=O)OC[C@@H]2Cc2ccc(OC)c(OC)c2)ccc1O | PDE8A | enzyme activity, inhibitor | – | – | > 20 µM |
| CN1CCN(c2ccc(Nc3ncc4cc(C#N)c(=O)n(C5CCCC5)c4n3)cc2)CC1 | TGF-beta receptor type-2 (TGFBR2, Homo sapiens, UniProt P37173) | enzyme activity, inhibitor | – | – | 0.123 µM |
| CSc1ccc(/C=C2/C(C)=C(CC(=O)O)c3cc(F)ccc32)cc1 | PDE8A | enzyme activity, inhibitor | – | – | > 100 µM |
| CCCC[C@H](NC(=O)[C@H](C)c1c(C)[nH]c2ccc(O)cc12)c1ncc(-c2cc3ccccc3nc2OC)[nH]1 | HDAC1 | enzyme activity, inhibitor | – | – | 0.04 µM |
